The source of these data is ChEMBL document CHEMBL4364314, “Design, synthesis and biological evaluation of 6-deoxy O-spiroketal C-arylglucosides as novel renal sodium-dependent glucose cotransporter 2 (SGLT2) inhibitors for the treatment of type 2 diabetes” (Eur J Med Chem, 2019).

Data set [1] addresses T1, Sodium/glucose cotransporter 2 (Homo sapiens) (UniProt P31639).
T1 sequence (whole entry): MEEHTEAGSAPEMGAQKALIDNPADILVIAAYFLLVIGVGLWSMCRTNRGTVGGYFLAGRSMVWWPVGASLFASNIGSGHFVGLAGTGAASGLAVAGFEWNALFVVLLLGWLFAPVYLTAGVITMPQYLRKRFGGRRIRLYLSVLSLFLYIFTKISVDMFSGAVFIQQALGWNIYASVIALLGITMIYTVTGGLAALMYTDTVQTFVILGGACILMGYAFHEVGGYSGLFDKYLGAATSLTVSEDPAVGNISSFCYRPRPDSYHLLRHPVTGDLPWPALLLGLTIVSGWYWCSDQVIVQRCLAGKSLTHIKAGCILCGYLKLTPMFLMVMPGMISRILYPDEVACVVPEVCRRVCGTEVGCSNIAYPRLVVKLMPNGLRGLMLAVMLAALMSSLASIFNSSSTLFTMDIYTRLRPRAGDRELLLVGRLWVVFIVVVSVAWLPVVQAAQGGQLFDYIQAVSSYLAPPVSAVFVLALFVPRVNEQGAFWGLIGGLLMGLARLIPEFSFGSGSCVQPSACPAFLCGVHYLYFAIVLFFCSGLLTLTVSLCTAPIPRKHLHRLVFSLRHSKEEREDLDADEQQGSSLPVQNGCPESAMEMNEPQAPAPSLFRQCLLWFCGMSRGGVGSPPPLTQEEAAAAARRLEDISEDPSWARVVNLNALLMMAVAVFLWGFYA
Kind of data set: Binding affinity to human SGLT2 assessed as dissociation half-life.

In data set [2] the target is T2, Sodium/glucose cotransporter 1 (Homo sapiens, UniProt P13866).
T2 sequence (P13866 whole entry): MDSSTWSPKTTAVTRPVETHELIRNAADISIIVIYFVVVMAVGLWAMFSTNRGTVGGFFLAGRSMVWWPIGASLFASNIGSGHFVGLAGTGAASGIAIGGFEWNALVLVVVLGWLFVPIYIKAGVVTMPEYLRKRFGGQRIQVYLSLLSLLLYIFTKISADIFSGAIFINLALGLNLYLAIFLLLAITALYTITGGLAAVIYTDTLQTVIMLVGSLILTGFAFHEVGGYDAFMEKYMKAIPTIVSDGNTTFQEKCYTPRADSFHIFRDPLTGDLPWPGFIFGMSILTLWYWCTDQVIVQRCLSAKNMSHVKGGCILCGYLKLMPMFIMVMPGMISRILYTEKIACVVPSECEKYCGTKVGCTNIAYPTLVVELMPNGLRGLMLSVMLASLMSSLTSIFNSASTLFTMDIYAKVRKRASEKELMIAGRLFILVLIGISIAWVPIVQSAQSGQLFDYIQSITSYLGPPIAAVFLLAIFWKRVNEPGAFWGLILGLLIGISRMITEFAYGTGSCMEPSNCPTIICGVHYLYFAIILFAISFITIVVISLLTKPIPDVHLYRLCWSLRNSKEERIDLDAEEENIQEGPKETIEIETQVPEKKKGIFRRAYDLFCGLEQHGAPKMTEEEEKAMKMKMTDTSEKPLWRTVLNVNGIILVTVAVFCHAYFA
Kind of data set: Inhibition of human full length SGLT1 expressed in NIH3T3 cells measured after 1 hr in presence of [14C]-methyl-alpha -D-glucopyranoside by scintillation counter method. It counts as cell-based. In outline:
(§1)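 Stable NIH3T3 lines from retroviral transduction of full-length hSGLT1 or hSGLT2 (pBABE-puro, 8 µg/mL polybrene, puromycin 2 µg/mL selection for 2 weeks). Cells plated 2 days ahead, 2 mmol/L sodium butyrate added day 2. Read by scintillation counting. Compound-free buffer served as negative control, sodium-free N-methyl-glucamine buffer as blank.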

Data set [3] concerns the target T3, Sodium/glucose cotransporter 2 (Homo sapiens, UniProt P31639).
T3 sequence (P31639 whole entry): T1 sequence (whole entry)
Kind of data set: Inhibition of human full length SGLT2 expressed in NIH3T3 cells measured after 1 hr in presence of [14C]-methyl-alpha -D-glucopyranoside by scintillation counter method. It counts as cell-based. In outline:
as §1

The species named for a further data set is Homo sapiens. Kind of data set: Selectivity ratio of IC50 for human full length SGLT1 to IC50 for human full length SGLT2. In outline: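 Ratio of IC50 at hSGLT1 to IC50 at hSGLT2, both from the [14C]methyl-α-D-glucopyranoside uptake assay in stably transfected NIH3T3 cells.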
Data set [4] deals with Mus musculus. Kind of data set: Effect on urinary volume in C57BL/6J mouse at 1 mg/kg, po administered as single dose measured after 24 hrs (reference value: 1.24 +/- 0.45 mL). The class given is ADME, organism-based. To be noted: in vivo.
In data set [5] the test system is Mus musculus. Kind of data set: Effect on urine glucose concentration in C57BL/6J mouse at 1 mg/kg, po administered as single dose measured after 24 hrs by glucose oxidase method (reference value: 0.74 +/- 0.14 mmol/L). It counts as functional.
For data set [6], the system named is Mus musculus. Kind of data set: Effect on urine glucose excretion in C57BL/6J mouse at 1 mg/kg, po administered as single dose measured after 24 hrs assessed per 100 grams (reference value: 0.84 +/- 0.40 mg ). The class given is functional.
Data set [7] has as its system Rattus norvegicus. Kind of data set: Effect on urinary volume in Sprague-Dawley rat at 1 mg/kg, po administered as single dose measured after 24 hrs (reference value: 24.17 +/- 7.11 mL). The class given is ADME, organism-based. To be noted: in vivo.
The test system of data set [8] is Rattus norvegicus. Kind of data set: Effect on urine glucose concentration in Sprague-Dawley rat at 1 mg/kg, po administered as single dose measured after 24 hrs by glucose oxidase method (reference value: 0.28 +/- 0.16 mmol/L). It counts as functional.
The subject of data set [9] is Rattus norvegicus. Kind of data set: Effect on urine glucose excretion in Sprague-Dawley rat 1 mg/kg, po administered as single dose measured after 24 hrs assessed per 100 grams (reference value: 0.51 +/- 0.40 mg). The class given is functional.

Each structure is given as a SMILES string.

As for `OC[C@H]1O[C@@H](c2ccc(Cl)c(Cc3ccc(O[C@H]4CCOC4)cc3)c2)[C@H](O)[C@@H](O)[C@@H]1O`, the T1/2 in data set [1] is 1 h.

On to `C[C@H]1O[C@]2(OCc3cc(Cl)c(Cc4ccc(CO)s4)cc32)[C@H](O)[C@@H](O)[C@@H]1O`, for which the IC50 (usually the point on the concentration scale where inhibition reaches its midpoint) in data set [2] amounted to 2200 nM; in data set [3], 47.2 nM. Further, the Ratio IC50 in the data set listed under Homo sapiens amounted to 47.

With `CCCc1ccc(Cc2ccc3c(c2)[C@]2(OC3)O[C@H](C)[C@@H](O)[C@H](O)[C@H]2O)cc1`, in data set [3], the IC50 was > 100 nM.

Regarding `CCOc1ccc(Cc2cc([C@@H]3S[C@H](CO)[C@@H](O)[C@H](O)[C@H]3O)c(OC)cc2C)cc1`, the T1/2 in data set [1] amounted to 7 h.

With `C[C@H]1O[C@]2(OCc3cc(Cl)c(Cc4ccc(C=O)s4)cc32)[C@H](O)[C@@H](O)[C@@H]1O`, the concentration for half-maximal inhibition (IC50) in data set [2] worked out at 3600 nM; in [3], 51.3 nM. Besides, the Ratio IC50 in the data set listed under Homo sapiens was found to be 70.

Regarding `CCc1ccc(Cc2ccc3c(c2)[C@]2(OC3)O[C@H](C)[C@@H](O)[C@H](O)[C@H]2O)cc1`, the Ratio IC50 in the data set listed under Homo sapiens was 351.

For `C[C@H]1O[C@]2(OCc3cc(Cl)c(Cc4ccc(Cl)s4)cc32)[C@H](O)[C@@H](O)[C@@H]1O`, the IC50 in data set [2] is 500 nM; in data set [3], 15.9 nM. The Ratio IC50 in the data set listed under Homo sapiens turned out to be 30.

With `COC(=O)c1ccc(Cc2cc3c(cc2Cl)CO[C@]32O[C@H](C)[C@@H](O)[C@H](O)[C@H]2O)s1`, the half-inhibitory concentration (IC50) in [2] amounted to 3000 nM; in data set [3], 51.5 nM. Moreover, in the data set filed under Homo sapiens, the Ratio IC50 is 58.

Turning to `CCc1ccc(Cc2ccc3c(c2)[C@]2(OC3)O[C@H](CO)[C@@H](O)[C@H](O)[C@H]2O)cc1.O` [TOFOGLIFLOZIN], the Activity stood at 1.3 mL with Mus musculus [4]; 56.27 mmol/L in the data set with Mus musculus [5]; 48.85 mg in the data set on Mus musculus [6]; 26.5 mL in the data set on Rattus norvegicus [7]; 43.67 mmol/L in the data set on Rattus norvegicus [8]; 73.68 mg in the data set with Rattus norvegicus [9].

Take `COC(=O)Cc1ccc(Cc2cc3c(cc2Cl)CO[C@]32O[C@H](C)[C@@H](O)[C@H](O)[C@H]2O)s1`: the values for the half-maximal inhibitory concentration (IC50) in [2] and in data set [3] were 6400 nM and 42.4 nM, respectively. Further, the Ratio IC50 in the data set filed under Homo sapiens was 151.

As to `C[C@H]1O[C@]2(OCc3ccc(Cc4ccc(-c5ccc(F)cc5)s4)cc32)[C@H](O)[C@@H](O)[C@@H]1O`, the IC50 in data set [3] is > 100 nM.

With `CCCOCCc1ccc(Cc2cc3c(cc2Cl)CO[C@]32O[C@H](C)[C@@H](O)[C@H](O)[C@H]2O)s1`, the IC50 stood at 5000 nM in data set [2] and 42.3 nM in data set [3]. In addition, in the data set listed under Homo sapiens, the Ratio IC50 stood at 117.

As to `Cc1ccc(Cc2ccc3c(c2)[C@]2(OC3)O[C@H](C)[C@@H](O)[C@H](O)[C@H]2O)s1`, the IC50 in [3] is > 100 nM.

With `CCc1ccc(Cc2ccc3c(c2)[C@]2(OC3)O[C@H](C)[C@@H](O)[C@H](O)[C@H]2O)s1`, the IC50 in data set [3] is > 100 nM.

For the compound `C[C@H]1O[C@]2(OCc3cc(Cl)c(Cc4cc5ccccc5s4)cc32)[C@H](O)[C@@H](O)[C@@H]1O`, in data set [2], the IC50 stood at 2000 nM. Besides, in the data set filed under Homo sapiens, the Ratio IC50 was 81.

`C[C@H]1O[C@]2(OCc3ccc(Cc4ccc(-c5ccccc5)s4)cc32)[C@H](O)[C@@H](O)[C@@H]1O`: the IC50 in data set [3] is > 100 nM.

Consider `CCOc1ccc(Cc2cc3c(cc2Cl)CO[C@]32O[C@H](C)[C@@H](O)[C@H](O)[C@H]2O)cc1`, for which the IC50 in data set [2] is 500 nM; in data set [3], 8.8 nM. In the data set listed under Homo sapiens, the Ratio IC50 was found to be 60.

For the compound `CCc1ccc(Cc2cc3c(cc2Cl)CO[C@]32O[C@H](C)[C@@H](O)[C@H](O)[C@H]2O)cc1`, in data set [2], the IC50 is 400 nM. For the same compound, the Ratio IC50 in the data set listed under Homo sapiens stood at 13.

Regarding `C[C@H]1O[C@]2(OCc3ccc(Cc4ccc(-c5ccccn5)s4)cc32)[C@H](O)[C@@H](O)[C@@H]1O`, the IC50 in [3] is > 100 nM.

As to `C[C@H]1O[C@]2(OCc3ccc(Cc4cc5ccccc5o4)cc32)[C@H](O)[C@@H](O)[C@@H]1O`, the IC50 in [3] is > 100 nM.

On to `C[C@H]1O[C@]2(OCc3ccc(Cc4ccc5ccccc5c4)cc32)[C@H](O)[C@@H](O)[C@@H]1O`, for which the IC50 in [3] is > 100 nM.

As to `Cc1ccc(Cc2ccc3c(c2)[C@]2(OC3)O[C@H](C)[C@@H](O)[C@H](O)[C@H]2O)cc1`, in [3], the IC50 was > 100 nM.

Consider `CCOc1ccc(Cc2ccc3c(c2)[C@]2(OC3)O[C@H](C)[C@@H](O)[C@H](O)[C@H]2O)cc1`, for which the IC50 in data set [3] is > 100 nM.

For `CCCc1ccc(Cc2ccc3c(c2)[C@]2(OC3)O[C@H](C)[C@@H](O)[C@H](O)[C@H]2O)s1`, in data set [3], the IC50 was > 100 nM.

Take `COc1ccc(Cc2ccc3c(c2)[C@]2(OC3)O[C@H](C)[C@@H](O)[C@H](O)[C@H]2O)cc1`: the IC50 in data set [3] is > 100 nM.

Take `C[C@H]1O[C@]2(OCc3ccc(Cc4ccc(Cl)s4)cc32)[C@H](O)[C@@H](O)[C@@H]1O`: the IC50 in data set [3] was > 100 nM.

With `CC(C)c1ccc(Cc2ccc3c(c2)[C@]2(OC3)O[C@H](C)[C@@H](O)[C@H](O)[C@H]2O)cc1`, the IC50 in data set [3] is > 100 nM.

Take `COCCc1ccc(Cc2cc3c(cc2Cl)CO[C@]32O[C@H](C)[C@@H](O)[C@H](O)[C@H]2O)s1`: the IC50 in data set [2] was determined as 4700 nM; in data set [3] it was 69.4 nM. For the same compound, the Ratio IC50 in the data set filed under Homo sapiens came to 68.

In the case of `CCc1ccc(Cc2cc3c(cc2F)CO[C@]32O[C@H](C)[C@@H](O)[C@H](O)[C@H]2O)s1`, the IC50 in data set [3] worked out at 26.2 nM. Besides, the Ratio IC50 in the data set listed under Homo sapiens came out at 988.

Consider `C[C@H]1O[C@]2(OCc3cc(Cl)c(Cc4ccc(-c5ccc(F)cc5)s4)cc32)[C@H](O)[C@@H](O)[C@@H]1O`, for which the IC50 in data set [3] was > 100 nM.

Turning to `C[C@H]1O[C@]2(OCc3ccc(Cc4cc5ccccc5s4)cc32)[C@H](O)[C@@H](O)[C@@H]1O`, the IC50 in [3] is > 100 nM.

For the compound `Cc1ccc(Cc2cc3c(cc2Cl)CO[C@]32O[C@H](C)[C@@H](O)[C@H](O)[C@H]2O)s1`, the results for the IC50 in data set [2] and in data set [3] were 400 nM and 8.5 nM, respectively. The Ratio IC50 in the data set filed under Homo sapiens stood at 46.

Turning to `CCOCCc1ccc(Cc2cc3c(cc2Cl)CO[C@]32O[C@H](C)[C@@H](O)[C@H](O)[C@H]2O)s1`, the IC50 in [2] came to 4800 nM; in data set [3], 67.5 nM. For the same compound, the Ratio IC50 in the data set filed under Homo sapiens turned out to be 71.
